Sampled rows, rich in hits. Any-hit rate of the full collection: about 11%.
TNAP act DEA – human TNAP enzyme activators, primary screen, biochemical, luminescent, intermediate phosphate acceptor level; Alkaline phosphatase, tissue-nonspecific isozyme (Homo sapiens), P05186; purified TNAP, CDP-star luminescence, 100 mM DEA, 30 min; active compounds read high; scale: 0 levamisole-inhibited, 1 vehicle-only enzyme; activation factor at 20 µM; 64,000 tested, under 10 active; AID 813, 2007;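 active means activation factor of at least 2 at 20 µM, relative to controls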
D1 mod – D1 CRE-luciferase signal change, two-sided – cell-based, HEK293 D1, dopamine EC30, D1 allosteric modulator project, primary screen; dopamine EC30 potentiation; actives deviate in either direction; B-score at 10 µM; hit rate 5.9% among 58,000;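 active means luminescence count or its row- and column-corrected plate score outside the 99.7% band of the plate's sample wells, on either side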
S1P3 agonist – human S1P3 receptor agonists, primary screen, cell-based, primary and confirmation, NFAT-BLA reporter. Sphingosine 1-phosphate receptor 3 (Homo sapiens), Q99500. hit rate 0.1% among 60,000. activation, % at 4.5 µM. S1P3 NFAT-BLA reporter cells, agonism, FRET ratio; relative to 1 µM S1P, basal subtracted;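 active means activation above the screen-wide mean plus 3 SD, cut at about 4.5% in these data, passing the limit was not always enough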
Target sequence (Q99500 whole entry, looked up): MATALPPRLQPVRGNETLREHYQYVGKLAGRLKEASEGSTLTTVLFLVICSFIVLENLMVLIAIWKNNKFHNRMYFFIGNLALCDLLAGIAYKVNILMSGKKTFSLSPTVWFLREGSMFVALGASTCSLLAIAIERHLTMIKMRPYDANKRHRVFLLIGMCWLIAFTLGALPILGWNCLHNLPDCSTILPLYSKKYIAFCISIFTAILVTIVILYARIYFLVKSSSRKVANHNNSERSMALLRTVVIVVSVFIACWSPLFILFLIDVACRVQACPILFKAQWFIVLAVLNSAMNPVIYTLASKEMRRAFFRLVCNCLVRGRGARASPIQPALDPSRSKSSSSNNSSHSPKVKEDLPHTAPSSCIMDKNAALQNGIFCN
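Assay system: CHO cells stably expressing human S1P3, Gα16 and NFAT-β-lactamase reporter. Timing: overnight plating, 4 h compound 37 °C, 2 h substrate RT. Signal: β-lactamase FRET emission ratio 460/535 nm. Measure: percent activation versus median 1 µM S1P response, basal-subtracted, per plate. Repeats: primary screen single test, confirmation screen in triplicate.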
S1P1 ag pot – S1P1 agonists and agonism potentiators, primary screen, cell-based, primary and confirmation screens, CRE-bla reporter. Sphingosine 1-phosphate receptor 1 (Homo sapiens), P21453. S1P1 CRE-bla cells, forskolin, beta-lactamase FRET, potentiator mode; S1P1 agonist co-added at EC20, 2 nM; 100% = saturating reference agonist, 0% = basal. activation, % at 9.5 µM. hit rate 0.57% among 56,000. AID 449, 2006;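 active means activation above a cutoff set at the mean activation of all tested compounds plus 3 SD, cut at about 54% in these data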;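 further: forskolin at 4 µM as EC80 and the EC20 agonist is SEW2871; 100% = SEW2871 at its EC100 plus forskolin at EC80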
Target sequence (P21453 whole entry, looked up): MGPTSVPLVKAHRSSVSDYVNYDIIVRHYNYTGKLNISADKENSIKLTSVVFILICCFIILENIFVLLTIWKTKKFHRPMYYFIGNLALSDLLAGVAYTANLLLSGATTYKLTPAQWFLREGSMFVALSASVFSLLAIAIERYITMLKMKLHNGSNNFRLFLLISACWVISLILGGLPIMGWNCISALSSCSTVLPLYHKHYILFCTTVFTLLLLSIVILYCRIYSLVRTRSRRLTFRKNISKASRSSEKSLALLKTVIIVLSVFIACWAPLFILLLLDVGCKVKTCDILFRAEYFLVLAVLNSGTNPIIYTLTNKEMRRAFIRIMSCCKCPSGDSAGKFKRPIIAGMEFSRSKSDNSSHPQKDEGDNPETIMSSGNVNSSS
M1 ag – M1 muscarinic receptor agonists, primary screen, CHO-M1 cells, Fluo-4 calcium, agonist mode; Muscarinic acetylcholine receptor M1; Fluo-4 calcium fluorescence; active compounds read high; AID 626, 2007; hit rate 3% among 64,000; B-score at 10 µM;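 active means fluorescence rise, raw or as B-score row- and column-corrected plate score, outside the 99.7% band of its plate's samples, either direction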
M1 antag – antagonists of rat M1 muscarinic receptor | B-score at 10 µM | Muscarinic acetylcholine receptor M1 (Rattus norvegicus), P08482 | hit rate 3.4% among 64,000 | CHO-M1 cells, Fluo-4 calcium, ACh EC80 antagonist mode; active compounds read low;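 active means calcium fluorescence response, raw or row-and-column corrected B-score, differing from the plate sample mean either way at a set confidence level, mostly lower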
D1 mod confirm – D1 receptor positive allosteric modulators, retest, confirmation, cell-based, HEK293 D1, CRE-luciferase, duplicate | dopamine EC30 potentiation; active compounds read high | hit rate 88% among 2,200 | shares compounds with D1 mod | luminescence at 10 µM;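 active means luminescence in either of two replicates above the same-plate mean plus 3 SD of the low-dose dopamine control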
D1 ag no DA – D1 receptor agonism without dopamine, confirmation, mechanism study for D1 allosteric modulator project, cell-based, HEK293 D1, CRE-luciferase, secondary assay 1 | shares compounds with D1 mod | luminescence, no dopamine; active compounds read high | luminescence at 10 µM | hit rate 0.8% among 1,900; in the data active means luminescence above about 3900
Isoprot counter – alters isoproterenol CRE-luciferase response in HEK293 cells | shares compounds with D1 mod | HEK293 D1 CRE-luciferase, isoproterenol EC30 counter-screen; active compounds read high | luminescence at 10 µM | hit rate 63% among 2,200 | AID 647;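 active means luminescence in either replicate above plate mean of wells with a partly effective reference agonist dose plus 3 SD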;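 further: isoproterenol raises cAMP through native beta-adrenoceptor Gs so signal bypasses D1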
An asterisk follows results filed as active; x = not tested or not shown.

SMILES | TNAP act DEA | D1 mod | S1P3 agonist | S1P1 ag pot | M1 ag | M1 antag | D1 mod confirm | D1 ag no DA | Isoprot counter
Cc1oc(-c2ccccc2F)nc1CN1CCC(C(=O)NC2CCCCCCC2)CC1 | 1.1 | -0.86 | -1 | -2 | -0.38 | -1.1 | x | x | x
O=C(COc1ccccc1)N1CCN(C(=O)Cc2ccccc2)CC1 | 1 | 0.25 | 0 | -20 | 0.09 | -0.29 | x | x | x
O=C(O)c1ccc(NS(=O)(=O)c2cc(Cl)ccc2Cl)cc1O | 0.9 | -0.53 | -1 | -10 | 2.5 | 0.51 | x | x | x
Cn1c(NC(=O)c2ccc(Cl)cc2Cl)cc(=O)n(C)c1=O | 1 | 4.5* | -1 | -18 | -0.32 | -0.73 | 8676* | 1848 | 3168*
NC(=O)c1cc(-c2ccccc2)nc(Oc2ccccc2)n1 | 0.7 | 8.9* | -2 | -19 | -0.46 | -0.5 | 10904* | x | 2736*
CC1(C)CC2(CC(C)(C)NC(=O)N2)NC(=O)N1 | 0.9 | 2 | x | x | -1.2 | -0.68 | x | x | x
CCOC(=O)C(NC(=O)c1ccccc1)=C1CCCCC1 | 1 | 1.1 | -2 | -32 | 0.026 | -0.24 | x | x | x
CCOC(=O)C1(C(F)(F)F)N=C(c2cccnc2)OC(N2CCOCC2)=N1 (stereo not given) | 0.9 | 0.091 | 0 | -13 | 0.45 | 0.83 | x | x | x
CSc1nc2c(c(=O)n1Cc1ccccc1)SC(C)C2 (stereo not given) | x | 5.4* | -1 | -9 | 1.1 | -0.73 | 8668* | 1704 | 3304*
CCc1ccc(NC(=O)CSc2nnc(Cn3c(=O)sc4ccccc43)n2C)cc1 | 0.9 | x | -1 | -2 | -0.95 | 0.017 | x | x | x
c1ccc(CCN2CCN(c3ncnc4c3cnn4-c3ccccc3)CC2)cc1 | 1 | 0.031 | -2 | x | 2.1 | -0.59 | x | x | x
O=C(NC1CCCCC1)c1cnn2c(C(F)(F)F)cc(-c3ccco3)nc12 | 1 | 5.3* | x | x | 1.1 | -1.4 | 6744* | 1356 | 3856*
COc1cccc(C2C(C(=O)c3sc(C)nc3C)=C(O)C(=O)N2CCN(C)C)c1OC (stereo not given) | 0.9 | x | -1 | 6 | 0.031 | 0.093 | x | x | x
Cn1c(=O)[nH]c(=O)c2c1nc(N(CCO)Cc1ccccc1)n2CCCc1ccccc1 | 1 | x | x | x | 0.36 | -0.18 | x | x | x
CCc1ccccc1NC(=O)CSc1nc2ccccc2n1CC(=O)N(C)C | 1 | 0.29 | -1 | -4 | -0.14 | 0.64 | x | x | x
N#CCCCn1c(-c2ccccc2)noc1=O | 0.9 | 6.4* | -1 | 0 | -0.27 | 0.15 | 4628 | 1604 | 2940
COc1ccc(C2CC(=O)c3cnc(NC(=O)c4ccccc4OC)nc3C2)c(OC)c1 (stereo not given) | 0.9 | 6.5* | -1 | -4 | 2.9 | 1.3 | 15748* | 1700 | 3868*
Cc1noc(C)c1C(=O)Nc1ccccc1-c1ccccc1 | 0.9 | 0.4 | -1 | -7 | 0.14 | 0.15 | x | x | x
O=C(O)C1CC=CCC1C(=O)Nc1cccc(Cl)c1 (stereo not given) | 1 | 0.71 | -2 | -4 | 0.51 | 0.83 | x | x | x
CCC1(C)Cc2c(sc3c2c(=O)n(C)c2nnc(SCc4ccccc4)n32)CO1 (stereo not given) | 0.9 | x | 20 | 7 | -0.003 | 0.15 | x | x | x
CN(Cc1ccccc1)c1nc2c(c(=O)[nH]c(=O)n2C)n1CCCc1ccccc1 | 1 | 5.1* | 0 | -51 | 1.1 | -1.3 | 12224* | 1632 | 4092*
c1ccc(N2CCN(Cc3cn4cccnc4n3)CC2)cc1 | 0.8 | -0.8 | 0 | -2 | 0.27 | -0.092 | x | x | x
COc1ccc(-c2cc(C(=O)N3CCCCC3)no2)cc1OC | 0.9 | 9.5* | 0 | -11 | -0.31 | -0.11 | 14812* | x | 3656*
CC(=O)n1c2ccccc2c2c(C#N)c(N3CCCCC3)sc21 | 0.9 | 0.32 | -1 | -6 | -2.3 | -0.015 | x | x | x
Cc1cc(C)nc(NCCCc2ccccc2)n1 | 0.9 | x | 0 | -8 | x | x | x | x | x
SMILES | TNAP act DEA | D1 mod | S1P3 agonist | S1P1 ag pot | M1 ag | M1 antag | D1 mod confirm | D1 ag no DA | Isoprot counter
CCSC1=C(C#N)C(c2cccc(O)c2)CC(=O)N1 (stereo not given) | 0.9 | -0.0046 | 0 | -10 | 0.39 | 0.28 | x | x | x
COC(=O)c1sccc1NC(=O)Cn1nnc(-c2ccc(C)cc2)n1 | 0.9 | 2.4* | -1 | x | 1.2 | 0.46 | 4304 | 1332 | 2284
O=C(Cn1c(=O)n(Cc2ccc3c(c2)OCO3)c(=O)c2ccccc21)N1CCCc2ccccc21 | 0.9 | 6* | -1 | 13 | 0.97 | 0.97 | 10984* | 1796 | 3144*
Cc1cnn(-c2nc(-c3cccs3)cc(C(F)(F)F)n2)c1 | 0.9 | 15* | -1 | -10 | x | x | 14404* | x | 3208*
Cc1cc(C)nc(Sc2c(C)nn(-c3ccccc3)c2C)n1 | 0.9 | 0.14 | 0 | -2 | 0.38 | -1.8 | x | x | x
COc1cc2c(cc1OC)-c1cc(Nc3ccc4c(c3)OCCO4)nc(=O)n1CC2 | 0.8 | 24* | 0 | -57 | -0.0016 | -2.6 | 13360* | 1788 | 12024*
Cc1cc(NC(=O)c2ccccc2Oc2ccccc2)no1 | 0.9 | 6.2* | -1 | -16 | 0.0016 | -0.87 | 9100* | 1632 | 3488
CCCCn1c(SCc2cccnc2)nc2c1c(=O)n(C)c(=O)n2C | 0.9 | 1.7 | 1 | 10 | 0.74 | -0.15 | x | x | x
CCCCCn1c(Sc2ncccn2)nc2c1c(=O)[nH]c(=O)n2C | x | 20* | -1 | -13 | 0.42 | 1.1 | 25988* | 1676 | 4764*
COc1cc(-c2nnc3sc(C4CCCCC4)nn23)cc(OC)c1OC | 1 | 7.4* | 1 | -16 | 4.7 | -0.89 | 15992* | 1688 | 8420*
O=C1CC(c2cccs2)Cc2nc(NCC3CCCO3)ncc21 (stereo not given) | 0.9 | 3 | 0 | -6 | 0.71 | 0.53 | x | x | x
O=C(NCCc1ccccc1)c1cnn2c(C(F)F)cc(C3CC3)nc12 | 0.9 | 5.1* | 0 | x | 0.0037 | -0.42 | 12520* | 1540 | 4428*
c1ccc(C2CC(c3ccccc3)n3ncnc3N2)cc1 (stereo not given) | 0.9 | 4.4* | 0 | -1 | -0.36 | 0.13 | 6308* | 1700 | 3180
